Consider one compound from ChEMBL document CHEMBL1156843, “3,5-Bis(benzylidene)-1-[4-2-(morpholin-4-yl)ethoxyphenylcarbonyl]-4-piperidone hydrochloride: a lead tumor-specific cytotoxin which induces apoptosis and autophagy” (Bioorg Med Chem Lett, 2010).

Calls of active or inactive are those of the source. The rule behind the calls is not given here.

A short description of data set [1]: Cytotoxicity against human HGF cells. Format: cell-based.
Data set [2] is described as follows: Cytotoxicity against human HPC cells. Format: cell-based.
The nature of data set [3]: Cytotoxicity against human HPLF cells. The class given is cell-based.
The test system of data set [4] is HL-60. The data set can be described thus: Cytotoxicity against human HL60 cells. The class given is functional. The gist of the method:
(§1)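 Each value is the mean of two independent determinations.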

Data set [5] concerns HSC-2. The data set can be described thus: Cytotoxicity against human HSC2 cells. Format: functional. The gist of the method: as §1
Data set [6] has as its system HSC-4. The data set can be described thus: Cytotoxicity against human HSC4 cells. Format: functional. The procedure, abridged:
as §1

Data set [7] has as its system HL-60. The data set can be described thus: Induction of bell-shaped internucleosomal DNA fragmentation in human HL60 cells at 1 to 2 uM after 7 hrs. The class given is functional, cell-based.
In data set [8] the test system is HSC-2. The data set can be described thus: Induction of bell-shaped internucleosomal DNA fragmentation in human HSC2 cells at 2 to 32 uM after 7 hrs. Format: functional, cell-based.
Data set [9] deals with HSC-2. Kind of data set: Induction of acidic organelles formation in human HSC2 cells at 4 to 8 uM after 6 hrs. Format: functional, cell-based. The gist of the method: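 Acidic organelle formation scored in HSC-2 cells after 6 h exposure; reference condition was culture in Hank's balanced salt solution for 1 h.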
In data set [10] the test system is HT-29. Kind of data set: Cell cycle arrest in human HT-29 cells assessed as accumulation at G1 phase at 5 uM after 48 hrs by flow cytometry. Format: functional. The procedure, abridged: (§2)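 HT29 cells plated and grown 48 h to 50–60% confluency, then exposed to compound for 48 h. Cells trypsinized, PBS-washed, fixed overnight in 70% ethanol at 4 °C. Held 1 h on ice, then DNA content read by flow cytometry.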

The test system of data set [11] is HT-29. The data set can be described thus: Cell cycle arrest in human HT-29 cells assessed as accumulation at sub-G1 phase at 5 uM after 48 hrs by flow cytometry. Format: functional. The procedure, abridged:
as §2

Data set [12] deals with HT-29. The data set can be described thus: Cell cycle arrest in human HT-29 cells assessed as accumulation at S phase at 5 uM after 48 hrs by flow cytometry. The class given is functional. The gist of the method: as §2
The subject of data set [13] is HT-29. Kind of data set: Cell cycle arrest in human HT-29 cells assessed as accumulation at G2/M phase at 5 uM after 48 hrs by flow cytometry. The class given is functional. The procedure, abridged: as §2
In data set [14] the test system is HT-29. Kind of data set: Cytotoxicity against human HT-29 cells after 96 hrs by MTT assay. The class given is functional, cell-based. As to conditions: HT-29, 96 h. The gist of the method:
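HT29 cells (ATCC) kept in DMEM with 10% fetal calf serum under 5% CO2 at 37 °C. Cells detached with trypsin and seeded at 9000 cells/well, then allowed 24 h to attach. Compound added at a range of concentrations; medium-only wells served as controls. After 96 h, proliferation was estimated from MTT reduction read at 540 nm.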

The subject of data set [15] is HL-60. The data set can be described thus: Selectivity index, ratio of CC50 for human normal cells to CC50 for human HL60 cells. The class given is functional. The gist of the method:
(§3)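 Ratio of the mean CC50 over three normal human lines (HGF gingival fibroblasts, HPC pulp cells, HPLF periodontal ligament fibroblasts) to the CC50 for the given tumor line. Each CC50 is the mean of two independent determinations.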

The test system of data set [16] is HSC-2. Kind of data set: Selectivity index, ratio of CC50 for human normal cells to CC50 for human HSC2 cells. The class given is functional. The gist of the method:
as §3

The test system of data set [17] is HSC-4. Kind of data set: Selectivity index, ratio of CC50 for human normal cells to CC50 for human HSC4 cells. The class given is functional. The gist of the method: as §3

On to `Cl.O=C1/C(=C/c2ccccc2)CN(C(=O)c2ccc(OCCN3CCOCC3)cc2)C/C1=C\c1ccccc1`, for which the 50% cytotoxic concentration (CC50) in data set [1] amounted to 83 µM; in [2] it was 95 µM; in data set [3], 30 µM; in the data set with HL-60 [4], 1.2 µM; in the data set with HSC-2 [5] it was 2.4 µM; with HSC-4 [6] it was 2.4 µM. Also, the result with HL-60 [7] and with HSC-2 [9] was Active. Also, in the data set on HSC-2 [8], the outcome was inactive. Besides, the Activity in the data set on HT-29 [10] turned out to be 50.5%; in the data set on HT-29 [11] it was 11.4%; in the data set with HT-29 [12], 25.2%; in the data set on HT-29 [13], 11.1%. Further, 3.75 µM corresponded to half-maximal inhibition in the data set with HT-29 [14] (IC50). Besides, the figures for the “Selectivity Index” value in the data set with HL-60 [15], in the data set on HSC-2 [16] and in the data set with HSC-4 [17] were 58, 29 and 29, respectively.
